ChEMBL document CHEMBL1131571, “Potent, selective, and orally bioavailable tricyclic pyridyl acetamide N-oxide inhibitors of farnesyl protein transferase with enhanced in vivo antitumor activity” (J Med Chem, 1998)

Tests used:
[1] = Biological half life was measured when given iv route in mice; type: ADME, organism-based; conditions: mouse, in vivo
Procedure, shortened: (§1)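 Mice received a single 25 mg/kg dose, as HCl salt in 20% hydroxypropyl-β-cyclodextrin, either orally or iv by tail vein. Blood was taken by cardiac puncture after CO2 euthanasia at nine times from 2 min to 24 h, with two mice per time point. Serum was acetonitrile-precipitated and quantified by HPLC-APCI tandem MS. AUC was derived by the linear trapezoidal rule on mean concentrations. Bioavailability is the oral/iv AUC ratio, from different animals. Cmax is the highest mean oral concentration. Half-life was estimated graphically after iv dosing.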

[2] = Area under the concentration time curve (AUC) taken for 0-24 hr was measured when administered through iv route in mice; type: ADME, organism-based; parameters: time < 24 hr, route intravenous; conditions: mouse, in vivo; procedure, shortened: as §1
[3] = system: COS-1; test: Inhibitory activity was measured against COS cell; type: functional, cell-based, Cercopithecidae; conditions: Chlorocebus aethiops
Procedure, shortened: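 Inhibition of intracellular H-Ras processing, measured in transfected Cos cells.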

[4] = Inhibition of Geranylgeranyl transferase; parameters: species or system Homo sapiens
Procedure, shortened: (§2)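 Radiometric transfer assays measuring trichloroacetic acid-precipitable label. FPT: [3H]farnesyl from [3H]farnesyl pyrophosphate onto Ha-Ras-CVLS. GGPT-1: [3H]geranylgeranyl from [3H]geranylgeranyl diphosphate onto Ha-Ras-CVLL.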

[5] = system: DLD-1; test: The inhibition of growth of solid tumor in DLD-1 model was measured at 50 mg/kg after po administration. p<0.01; type: functional; conditions: Homo sapiens
[6] = Oral bioavailability in mouse; type: ADME, organism-based; conditions: in vivo; procedure, shortened: as §1
[7] = maximum concentration was measured when administered through oral route in mice; type: ADME, organism-based; parameters: route oral; conditions: mouse, in vivo; procedure, shortened: as §1
[8] = Area under the concentration time curve (AUC) taken for 0-24 hr was measured when administered through oral route in mice; type: ADME, organism-based; parameters: time < 24 hr, route oral; conditions: mouse, in vivo; procedure, shortened: as §1
[9] = system: DLD-1; test: The inhibition of growth of solid tumor in DLD-1 model was measured at 10 mg/kg after po administration. 0.01<p<0.025; type: functional; conditions: Homo sapiens
[10] = target: Protein farnesyltransferase (Homo sapiens, UniProt P49354+P49356); test: Inhibition of Farnesyltransferase; type: protein-complex assay; procedure, shortened: as §2
[11] = system: DLD-1; test: The inhibition of growth of solid tumor in DLD-1 model was measured at 10 mg/kg after po administration. 0.05<p<0.1; type: functional; conditions: Homo sapiens
[12] = system: DLD-1; test: The inhibition of growth of solid tumor in DLD-1 model was measured at 50 mg/kg after po administration. 0.01<p<0.025; type: functional; conditions: Homo sapiens
[13] = system: DLD-1; test: The inhibition of growth of solid tumor in DLD-1 model was measured at 10 mg/kg after po administration. 0.1<p<0.25; type: functional; conditions: Homo sapiens

half-life [1] [min]	AUC at 24 h [2] [ng·h/mL]	IC50 [4] [µM]	bioavailability [6] [%]	Cmax [7] [ng/mL]	AUC at 24 h [8] [ng·h/mL]	IC50 [10] [nM]	SMILES	IC50 [3] [nM]	inhibition in vivo at 50 mg/kg [5] [%]	inhibition in vivo at 10 mg/kg [9] [%]	inhibition in vivo at 10 mg/kg [11] [%]	inhibition in vivo at 50 mg/kg [12] [%]	inhibition in vivo at 10 mg/kg [13] [%]
82.2	43700	> 33	100	12000	84900	40	O=C(Cc1cc[n+]([O-])cc1)N1CCC(C2c3ccc(Cl)cc3C=C(Br)c3cc(Br)cnc32)CC1 (stereo unspecified)	600	70	52			
48		38	75	10000			O=C(Cc1cc[n+]([O-])cc1)N1CCC(=C2c3ccc(Cl)cc3CCc3cc(Br)cnc32)CC1		40	28			
26.6	18600	> 38	100	11000	19000	30	O=C(Cc1cc[n+]([O-])cc1)N1CCC(C2c3ccc(Cl)cc3C=Cc3cc(Br)cnc32)CC1 (stereo unspecified)	700	37		21		
46	10600	> 38	38	10000	4100	40	O=C(Cc1cc[n+]([O-])cc1)N1CCC(C2c3ccc(Cl)cc3CCc3cc(Br)cnc32)CC1 (stereo unspecified)	400				60	38
